From ChEMBL document CHEMBL3286316, “Cinnamic anilides as new mitochondrial permeability transition pore inhibitors endowed with ischemia-reperfusion injury protective effect in vivo” (J Med Chem, 2014)
Blank lines part the entries; values can stand above or below the compound they belong to. Calls of active or inactive are those of the source. The calls are words filed in the database; no cut-off is given here.

Legend:
Rattus norvegicus [1] = experiment: Toxicity in WI(Glx/BRL/Han)IGS rat assessed as body temperature at 30 mg/kg, iv; assay type: organism-based; set-up: dose 30 mg/kg, route intravenous; settings: in vivo
Procedure, shortened: (§1)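 Conscious female rats implanted with telemetry, given a single iv dose up to 30 mg/kg. Heart rate, systolic, diastolic and mean blood pressure, and body temperature recorded from at least 1 h before to about 24 h after dosing.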

Rattus norvegicus [2] = experiment: Toxicity in WI(Glx/BRL/Han)IGS rat assessed as heart rate at 30 mg/kg, iv; assay type: organism-based; set-up: dose 30 mg/kg, route intravenous; settings: in vivo; procedure, shortened: as §1
[3] = biological target: Voltage-gated inwardly rectifying potassium channel KCNH2 (Homo sapiens, UniProt Q12809); experiment: Displacement of [3H]-astemizole from human hERG expressed in HEK293 cells at 30 uM by liquid scintillation counting; assay type: cell-based; settings: hek293, 30 µM
Voltage-gated inwardly rectifying potassium channel KCNH2, sequence (Q12809 whole entry): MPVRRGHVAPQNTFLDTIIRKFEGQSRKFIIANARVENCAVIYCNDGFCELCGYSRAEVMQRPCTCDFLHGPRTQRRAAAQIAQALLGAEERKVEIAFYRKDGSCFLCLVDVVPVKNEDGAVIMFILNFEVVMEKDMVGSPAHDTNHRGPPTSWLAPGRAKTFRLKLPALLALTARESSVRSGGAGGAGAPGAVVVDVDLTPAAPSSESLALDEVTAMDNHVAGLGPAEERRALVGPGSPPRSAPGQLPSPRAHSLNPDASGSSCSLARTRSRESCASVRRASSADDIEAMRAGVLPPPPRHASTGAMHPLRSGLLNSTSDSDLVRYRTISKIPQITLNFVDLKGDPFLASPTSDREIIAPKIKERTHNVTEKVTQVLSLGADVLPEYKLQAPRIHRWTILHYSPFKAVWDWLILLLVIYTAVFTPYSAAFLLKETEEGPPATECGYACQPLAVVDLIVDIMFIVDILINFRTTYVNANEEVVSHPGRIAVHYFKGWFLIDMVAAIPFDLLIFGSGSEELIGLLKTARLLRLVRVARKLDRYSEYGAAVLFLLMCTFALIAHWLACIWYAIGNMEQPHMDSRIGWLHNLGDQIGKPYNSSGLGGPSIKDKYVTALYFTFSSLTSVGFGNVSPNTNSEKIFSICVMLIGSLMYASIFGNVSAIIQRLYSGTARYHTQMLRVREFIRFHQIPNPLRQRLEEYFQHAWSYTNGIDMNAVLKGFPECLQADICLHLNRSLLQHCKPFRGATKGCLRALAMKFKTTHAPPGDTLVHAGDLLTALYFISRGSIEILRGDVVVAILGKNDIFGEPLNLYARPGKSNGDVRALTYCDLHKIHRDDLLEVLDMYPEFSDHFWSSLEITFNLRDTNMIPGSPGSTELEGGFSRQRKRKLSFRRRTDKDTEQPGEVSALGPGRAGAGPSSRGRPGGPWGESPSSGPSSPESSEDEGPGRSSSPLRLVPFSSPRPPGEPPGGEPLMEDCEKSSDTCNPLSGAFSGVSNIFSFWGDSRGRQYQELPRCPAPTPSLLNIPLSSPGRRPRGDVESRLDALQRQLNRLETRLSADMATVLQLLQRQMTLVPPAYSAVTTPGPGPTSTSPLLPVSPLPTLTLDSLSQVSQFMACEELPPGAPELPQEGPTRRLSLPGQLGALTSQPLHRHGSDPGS

Mus musculus [4] = species: Mus musculus; experiment: Inhibition of calcium-induced mPTP opening in C57/bl6 mouse liver mitochondria assessed as increase in calcium retention capacity at 0.1 to 5 uM by fluorimetry
Procedure, shortened: (§2)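 Male C57/bl6 liver mitochondria (0.5 mg/mL) in KCl/MOPS buffer with glutamate/malate, pH 7.4, containing 1 μM Calcium Green 5N. Compound added just before the start. CaCl2 pulses added every minute at 25 °C; extramitochondrial fluorescence (ex 505/em 535 nm) followed until mPTP opening. Dose series 0.1–5.0 μM, or given in combination with CsA; mean of three experiments.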

Mus musculus [5] = species: Mus musculus; experiment: Inhibition of calcium-induced mPTP opening in C57/bl6 mouse heart mitochondria assessed as increase in calcium retention capacity at 5 uM after 2 mins by fluorimetry (reference value: 80 uM)
Procedure, shortened: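 Excised mouse hearts on a Langendorff apparatus, perfused 2 min with Krebs-type buffer, then 2 min with 5 μM compound in 0.1% DMSO or 0.1% DMSO alone. Hearts iced, mitochondria isolated, CRC measured with Calcium Green 5N and repeated CaCl2 pulses at 25 °C. Value is absolute calcium retained; n = 6 per group.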

Mus musculus [6] = experiment: Increase in calcium retention capacity in C57/bl6 mouse heart mitochondria at 15 mg/kg, iv measured after 5 mins by fluorimetry (reference value: 69.8 uM); assay type: functional
Procedure, shortened: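 Mice dosed 15 mg/kg iv in the tail vein. Hearts taken 5 min later and mitochondria isolated in sucrose/Tris/EGTA/0.1% BSA buffer. CRC measured with Calcium Green 5N under CaCl2 pulses added every minute at 25 °C until mPTP opening. Value is absolute calcium retained; vehicle DMSO, n = 16 vehicle, n = 6 treated.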

[7] = Plasma concentration in New Zealand rabbit myocardial infarction model at 5 mg/kg, iv administered as bolus dose after 5 mins by LC/MS analysis; assay type: ADME, organism-based, Oryctolagus cuniculus; set-up: dose 5 mg/kg, route intravenous
Procedure, shortened: (§3)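 Satellite rabbits (n = 5) given the same 5 mg/kg iv bolus. Jugular blood taken into K2EDTA predose and at 5, 15, 30, 60 and 240 min post reperfusion. Plasma precipitated with ACN/H3PO4 and analysed by UPLC-MS/MS, ESI(+), MRM mode. Eight-point calibration 2.5–1000 ng/mL, LLOQ 2.5 ng/mL. Half-life by noncompartmental analysis.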

Oryctolagus cuniculus [8] = experiment: Cardioprotective effect in New Zealand rabbit ischemia/reperfusion-induced left anterior descending coronary artery ligation myocardial infarction model assessed as ratio of area at risk to infarct area at 5 mg/kg, iv administered as bolus dose 5 min prior to reperfusion (reference value: 57.3%); assay type: functional, Myocardium
[9] = Plasma concentration in New Zealand rabbit myocardial infarction model at 5 mg/kg, iv administered as bolus dose after 240 mins by LC/MS analysis; assay type: ADME, organism-based, Oryctolagus cuniculus; set-up: dose 5 mg/kg, route intravenous; procedure, shortened: as §3
[10] = Half life in New Zealand rabbit myocardial infarction model plasma at 5 mg/kg, iv administered as bolus dose by LC/MS analysis; assay type: ADME, organism-based, Oryctolagus cuniculus; set-up: dose 5 mg/kg, route intravenous; procedure, shortened: as §3
Rattus norvegicus [11] = experiment: Toxicity in WI(Glx/BRL/Han)IGS rat assessed as systolic blood pressure at 30 mg/kg, iv; assay type: organism-based, Artery; set-up: dose 30 mg/kg, route intravenous; settings: in vivo; procedure, shortened: as §1
Rattus norvegicus [12] = experiment: Toxicity in WI(Glx/BRL/Han)IGS rat assessed as diastolic blood pressure at 30 mg/kg, iv; assay type: organism-based, Artery; set-up: dose 30 mg/kg, route intravenous; settings: in vivo; procedure, shortened: as §1
Mus musculus [13] = species: Mus musculus; experiment: Inhibition of calcium-induced mPTP opening in C57/bl6 mouse liver mitochondria assessed as increase in calcium retention capacity in presence of cyclosporine A by fluorimetry; procedure, shortened: as §2
Oryctolagus cuniculus [14] = experiment: Cardioprotective effect in New Zealand rabbit ischemia/reperfusion-induced left anterior descending coronary artery ligation myocardial infarction model assessed as ratio of area at risk to infarct area at 10 mg/kg, iv administered as bolus dose 5 min prior to reperfusion (reference value: 57.3%); assay type: functional, Myocardium
Mus musculus [15] = species: Mus musculus; experiment: Inhibition of Cacl2-induced mPTP opening in C57/bl6 mouse liver mitochondria assessed as reduction in mitochondrial swelling at 1 uM by spectrophotometry
Procedure, shortened: (§4)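 Male C57/bl6 liver mitochondria at 0.5 mg/mL final in KCl/MOPS/phosphate buffer with glutamate/malate, pH 7.4; compound at 1 μM added before the mitochondria. Swelling followed as the fall in A540, read every 9 s for 10 min. Inducers: CaCl2 150 μM, FCCP 50 nM, menadione 100 μM, diamide 300 μM.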

Mus musculus [16] = species: Mus musculus; experiment: Inhibition of FCCP-induced mPTP opening in C57/bl6 mouse liver mitochondria assessed as reduction in mitochondrial swelling at 1 uM by spectrophotometry; procedure, shortened: as §4
Mus musculus [17] = species: Mus musculus; experiment: Inhibition of menadione-induced mPTP opening in C57/bl6 mouse liver mitochondria assessed as reduction in mitochondrial swelling at 1 uM by spectrophotometry; procedure, shortened: as §4
Mus musculus [18] = species: Mus musculus; experiment: Inhibition of diamide-induced mPTP opening in C57/bl6 mouse liver mitochondria assessed as reduction in mitochondrial swelling at 1 uM by spectrophotometry; procedure, shortened: as §4
[19] = biological target: Sodium-dependent noradrenaline transporter (Homo sapiens) (UniProt P23975); experiment: Displacement of antagonist radioligand from human NET at 10 uM
Sodium-dependent noradrenaline transporter (Homo sapiens), sequence (P23975 whole entry): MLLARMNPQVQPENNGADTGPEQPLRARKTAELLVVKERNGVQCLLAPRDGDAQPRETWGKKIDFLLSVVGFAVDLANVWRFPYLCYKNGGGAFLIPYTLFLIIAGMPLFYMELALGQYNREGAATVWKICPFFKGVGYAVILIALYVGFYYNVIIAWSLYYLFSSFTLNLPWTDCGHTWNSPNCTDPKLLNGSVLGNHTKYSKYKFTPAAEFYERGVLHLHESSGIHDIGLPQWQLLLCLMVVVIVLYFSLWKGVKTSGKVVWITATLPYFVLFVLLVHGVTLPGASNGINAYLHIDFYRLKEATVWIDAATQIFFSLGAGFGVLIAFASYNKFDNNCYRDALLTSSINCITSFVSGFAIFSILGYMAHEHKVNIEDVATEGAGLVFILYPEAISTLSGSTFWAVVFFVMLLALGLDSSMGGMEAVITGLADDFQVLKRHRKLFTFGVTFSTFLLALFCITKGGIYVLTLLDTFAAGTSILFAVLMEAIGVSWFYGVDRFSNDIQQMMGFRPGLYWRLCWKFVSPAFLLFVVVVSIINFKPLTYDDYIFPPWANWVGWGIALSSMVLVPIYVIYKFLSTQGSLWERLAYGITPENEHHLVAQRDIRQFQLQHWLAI
Procedure, shortened: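 Single 10 μM concentration tested in a receptor/enzyme diversity panel, read as displacement of a target-specific radioligand.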

inhibition (Mus musculus [4]): Dose-dependent effect
INH (Mus musculus [5]): 125 µM
concentration at 5 min [7]: 4800 nM
concentration at 4 h [9]: 20 nM
half-life [10]: 30 min
inhibition (Mus musculus [13]): Active
SMILES: O=C(/C=C/c1ccc(F)c(O)c1)Nc1cccc2ccccc12
Activity (Rattus norvegicus [1]): Non-toxic
Activity (Rattus norvegicus [2]): Non-toxic
Activity [3]: Not Active
Activity (Mus musculus [6]): 108.4 µM
Activity (Oryctolagus cuniculus [8]): 30.9%
Activity (Rattus norvegicus [11]): Non-toxic
Activity (Rattus norvegicus [12]): Non-toxic

SMILES: C/C=C/C[C@@H](C)[C@@H](O)[C@H]1C(=O)N[C@@H](CC)C(=O)N(C)CC(=O)N(C)[C@@H](CC(C)C)C(=O)N[C@@H](C(C)C)C(=O)N(C)[C@@H](CC(C)C)C(=O)N[C@@H](C)C(=O)N[C@H](C)C(=O)N(C)[C@@H](CC(C)C)C(=O)N(C)[C@@H](CC(C)C)C(=O)N(C)[C@@H](C(C)C)C(=O)N1C [CYCLOSPORINE]
Activity (Oryctolagus cuniculus [14]): 32.6%

inhibition (Mus musculus [15]): Active
inhibition (Mus musculus [16]): Active
inhibition (Mus musculus [17]): Active
inhibition (Mus musculus [18]): Active
inhibition [19]: > 50%
SMILES: COc1ccc(/C=C/C(=O)Nc2cccc(Cl)c2)cc1O
